According to ChEMBL document CHEMBL1128605, “(1S,2S)-1-(4-hydroxyphenyl)-2-(4-hydroxy-4-phenylpiperidino)-1-propanol: a potent new neuroprotectant which blocks N-methyl-D-aspartate responses” (J Med Chem, 1995):
Calls of active or inactive are those of the source. The calls are words filed in the database; no cut-off is given here.

Experiments:
Rattus norvegicus [1] = organism: Rattus norvegicus; test: Selectivity between protection against glutamate-induced neuronal damage and alpha 1 adrenergic affinity; Not significant
How it was run: (§1)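 Selectivity index: ratio of α1 adrenergic affinity ([3H]prazosin binding IC50) to neuroprotection IC50 (inhibition of glutamate-induced death of primary rat hippocampal neurons).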

Glutamate NMDA receptor = test: In vitro inhibition of glutamate induced neuronal death in primary cultures of rat hippocampal neurons.; assay type: functional, tissue-based, Hippocampus
[2] = target: T1, Adrenergic receptor alpha-1 (Rattus norvegicus, UniProt P15823+P23944+P43140); test: In vitro binding affinity against Alpha-1 adrenergic receptor using [3H]prazosin as radioligand; assay type: protein assay
T1 sequence (P15823 whole entry): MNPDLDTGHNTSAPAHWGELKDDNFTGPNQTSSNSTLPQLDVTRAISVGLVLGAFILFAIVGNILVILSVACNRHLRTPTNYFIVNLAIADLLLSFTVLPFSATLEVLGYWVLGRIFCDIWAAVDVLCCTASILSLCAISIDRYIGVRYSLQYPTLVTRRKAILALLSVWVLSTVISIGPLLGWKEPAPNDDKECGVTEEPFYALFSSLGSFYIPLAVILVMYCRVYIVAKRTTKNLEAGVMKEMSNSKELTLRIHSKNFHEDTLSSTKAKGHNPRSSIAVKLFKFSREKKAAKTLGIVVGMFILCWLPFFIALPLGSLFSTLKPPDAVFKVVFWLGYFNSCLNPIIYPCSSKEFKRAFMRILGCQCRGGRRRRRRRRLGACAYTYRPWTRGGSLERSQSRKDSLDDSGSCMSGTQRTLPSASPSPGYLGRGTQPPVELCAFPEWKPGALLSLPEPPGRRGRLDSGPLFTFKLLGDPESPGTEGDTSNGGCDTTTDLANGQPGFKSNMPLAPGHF
T1 sequence (P23944 whole entry): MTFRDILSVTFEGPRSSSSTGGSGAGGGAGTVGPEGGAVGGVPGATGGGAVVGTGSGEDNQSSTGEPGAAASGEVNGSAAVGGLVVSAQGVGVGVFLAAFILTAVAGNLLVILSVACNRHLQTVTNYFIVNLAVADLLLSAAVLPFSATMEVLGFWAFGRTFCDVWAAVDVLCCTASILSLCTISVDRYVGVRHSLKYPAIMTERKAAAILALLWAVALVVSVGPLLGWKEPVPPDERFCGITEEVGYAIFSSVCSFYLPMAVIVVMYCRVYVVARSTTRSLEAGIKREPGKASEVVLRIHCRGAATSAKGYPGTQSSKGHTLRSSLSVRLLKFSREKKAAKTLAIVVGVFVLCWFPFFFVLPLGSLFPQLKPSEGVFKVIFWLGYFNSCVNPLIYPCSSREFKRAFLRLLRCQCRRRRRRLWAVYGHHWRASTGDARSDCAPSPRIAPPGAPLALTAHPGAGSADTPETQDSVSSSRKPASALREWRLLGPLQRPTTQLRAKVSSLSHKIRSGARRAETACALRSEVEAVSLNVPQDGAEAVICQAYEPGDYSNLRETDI
T1 sequence (P43140 whole entry): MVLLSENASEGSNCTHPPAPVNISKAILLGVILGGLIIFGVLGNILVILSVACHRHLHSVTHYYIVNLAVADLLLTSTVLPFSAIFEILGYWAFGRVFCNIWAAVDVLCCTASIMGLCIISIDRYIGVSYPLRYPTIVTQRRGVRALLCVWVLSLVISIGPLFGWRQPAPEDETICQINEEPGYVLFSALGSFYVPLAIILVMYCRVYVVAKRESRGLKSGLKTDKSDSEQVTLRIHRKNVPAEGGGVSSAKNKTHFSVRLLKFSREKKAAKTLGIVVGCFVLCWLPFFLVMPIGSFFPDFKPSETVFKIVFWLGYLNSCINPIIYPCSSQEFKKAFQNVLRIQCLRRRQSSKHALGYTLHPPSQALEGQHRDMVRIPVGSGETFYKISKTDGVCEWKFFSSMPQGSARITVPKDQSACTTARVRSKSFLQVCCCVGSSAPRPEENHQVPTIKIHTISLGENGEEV

Rattus norvegicus [3] = organism: Rattus norvegicus; test: Selectivity between protection against glutamate-induced neuronal damage and alpha 1 adrenergic affinity; how it was run: as §1
Rattus norvegicus [4] = test: In vivo inhibition of haloperidol-induced catalepsy in rat following s.c. administration.; assay type: functional; settings: sc
[5] = In vivo inhibition of NMDA-stimulated fos induction in mouse following i.p. administration.; assay type: functional; settings: ip
How it was run: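 Male CF-1 mice (20–25 g), 12 h light/dark, 22 °C. Compound in 50% poly(ethylene glycol) given ip 30 min before NMDA 75 mg/kg ip (subseizure dose). After 1 h: pentobarbital, paraformaldehyde perfusion, two 50 μm hippocampal coronal sections per brain. Sheep anti-Fos (1:1500) immunostaining by avidin–biotin method, glucose oxidase substrate. ED50 calculated against vehicle-only and NMDA-only sections.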

SMILES | IC50 [2] [nM] | Selectivity ratio (Rattus norvegicus [1]) | IC50 (Glutamate NMDA receptor) [nM] | Selectivity ratio (Rattus norvegicus [3]) | ED50 (Rattus norvegicus [4]) [mg/kg] | ED50 [5] [mg/kg]
C[C@@H]([C@@H](O)c1ccccc1)N1CCC(O)(c2ccccc2)CC1 | > 10000 | inactive | > 1000 | – | – | –
CCC[C@@H]([C@@H](O)c1ccc(O)cc1)N1CCC(O)(Cc2ccccc2)CC1 | > 10000 | – | – | 7.7 | – | –
CC[C@@H]([C@@H](O)c1ccc(O)cc1)N1CCC(O)(Cc2ccccc2)CC1 | > 10000 | – | 68 | > 147 | – | –
C[C@@H]([C@@H](O)c1ccc(O)cc1)N1CCC(O)(CCCc2ccccc2)CC1 | 2350 | – | 15.7 | 150 | – | –
Cc1ccc(C2(O)CCN([C@@H](C)[C@@H](O)c3ccc(O)cc3)CC2)cc1 | 2166 | – | 2.7 | 1080 | – | –
C[C@@H]([C@@H](O)c1ccc(O)cc1)N1CCC(O)(CCCCc2ccccc2)CC1 | 2300 | – | 1000 | 2.3 | – | –
COC1(Cc2ccccc2)CCN([C@@H](C)[C@@H](O)c2ccc(O)cc2)CC1 | – | inactive | > 10000 | – | – | –
C[C@@H]([C@@H](O)c1ccc(O)cc1)N1CCC(O)(c2ccc(Cl)cc2)CC1 | 1480 | – | 2 | 740 | – | –
Oc1ccc(C(O)CN2CCC(O)(Cc3ccccc3)CC2)cc1 (stereo not given) | > 10000 | – | 63 | > 158 | – | –
C[C@@H]([C@@H](O)c1ccc(O)cc1)N1CCN(Cc2ccccc2)CC1 | – | inactive | – | – | – | –
C[C@@H]([C@@H](O)c1ccc(O)cc1)N1CCN(C(=O)c2ccccc2)CC1 | > 10000 | inactive | > 10000 | – | – | –

Continued, in another order:

IC50 [2] [nM] | SMILES | Selectivity ratio (Rattus norvegicus [1]) | IC50 (Glutamate NMDA receptor) [nM] | Selectivity ratio (Rattus norvegicus [3]) | ED50 (Rattus norvegicus [4]) [mg/kg] | ED50 [5] [mg/kg]
> 10000 | C[C@@H]([C@@H](O)c1ccc(O)cc1)N1CCC(O)(Cc2ccccc2)CC1 | – | – | > 172 | – | –
137 | C[C@@H]([C@@H](O)c1ccc(O)cc1)N1CCC(O)(CCc2ccccc2)CC1 | – | 1.3 | 105 | – | –
8450 | C[C@H]([C@H](O)c1ccc(O)cc1)N1CCC(O)(c2ccccc2)CC1 | – | – | – | 0.5 | 5
19520 | C[C@@H]([C@@H](O)c1ccc(O)cc1)N1CCC(O)(c2ccccc2)CC1 (stereo in doubt) [TRAXOPRODIL] | – | – | – | 0.4 | 1
2700 | C[C@@H]([C@@H](O)c1ccc(O)cc1)N1CCC(O)(c2ccc(F)cc2)CC1 | – | 4 | 675 | – | –
5700 | C[C@@H]([C@@H](O)c1ccc(O)cc1)N1CCC(O)(c2ccccc2)CC1 (stereo in doubt; 10) [TRAXOPRODIL] | – | – | – | – | –
6900 | C[C@@H]([C@@H](O)c1ccc(F)cc1)N1CCC(O)(c2ccccc2)CC1 | inactive | > 1000 | – | – | –
3133 | C[C@@H]([C@@H](O)c1ccc(Cl)cc1)N1CCC(O)(c2ccccc2)CC1 | inactive | > 1000 | – | – | –
